# ChEMBL document CHEMBL1123522, “Angiotensin converting enzyme inhibitors as antihypertensive agents: 1-[(2-mercaptocycloalkyl)carbonyl]-L-prolines” (J Med Chem, 1986)
# Target: T1, Angiotensin-converting enzyme (Rattus norvegicus) (UniProt P47820)
# T1 sequence (whole entry): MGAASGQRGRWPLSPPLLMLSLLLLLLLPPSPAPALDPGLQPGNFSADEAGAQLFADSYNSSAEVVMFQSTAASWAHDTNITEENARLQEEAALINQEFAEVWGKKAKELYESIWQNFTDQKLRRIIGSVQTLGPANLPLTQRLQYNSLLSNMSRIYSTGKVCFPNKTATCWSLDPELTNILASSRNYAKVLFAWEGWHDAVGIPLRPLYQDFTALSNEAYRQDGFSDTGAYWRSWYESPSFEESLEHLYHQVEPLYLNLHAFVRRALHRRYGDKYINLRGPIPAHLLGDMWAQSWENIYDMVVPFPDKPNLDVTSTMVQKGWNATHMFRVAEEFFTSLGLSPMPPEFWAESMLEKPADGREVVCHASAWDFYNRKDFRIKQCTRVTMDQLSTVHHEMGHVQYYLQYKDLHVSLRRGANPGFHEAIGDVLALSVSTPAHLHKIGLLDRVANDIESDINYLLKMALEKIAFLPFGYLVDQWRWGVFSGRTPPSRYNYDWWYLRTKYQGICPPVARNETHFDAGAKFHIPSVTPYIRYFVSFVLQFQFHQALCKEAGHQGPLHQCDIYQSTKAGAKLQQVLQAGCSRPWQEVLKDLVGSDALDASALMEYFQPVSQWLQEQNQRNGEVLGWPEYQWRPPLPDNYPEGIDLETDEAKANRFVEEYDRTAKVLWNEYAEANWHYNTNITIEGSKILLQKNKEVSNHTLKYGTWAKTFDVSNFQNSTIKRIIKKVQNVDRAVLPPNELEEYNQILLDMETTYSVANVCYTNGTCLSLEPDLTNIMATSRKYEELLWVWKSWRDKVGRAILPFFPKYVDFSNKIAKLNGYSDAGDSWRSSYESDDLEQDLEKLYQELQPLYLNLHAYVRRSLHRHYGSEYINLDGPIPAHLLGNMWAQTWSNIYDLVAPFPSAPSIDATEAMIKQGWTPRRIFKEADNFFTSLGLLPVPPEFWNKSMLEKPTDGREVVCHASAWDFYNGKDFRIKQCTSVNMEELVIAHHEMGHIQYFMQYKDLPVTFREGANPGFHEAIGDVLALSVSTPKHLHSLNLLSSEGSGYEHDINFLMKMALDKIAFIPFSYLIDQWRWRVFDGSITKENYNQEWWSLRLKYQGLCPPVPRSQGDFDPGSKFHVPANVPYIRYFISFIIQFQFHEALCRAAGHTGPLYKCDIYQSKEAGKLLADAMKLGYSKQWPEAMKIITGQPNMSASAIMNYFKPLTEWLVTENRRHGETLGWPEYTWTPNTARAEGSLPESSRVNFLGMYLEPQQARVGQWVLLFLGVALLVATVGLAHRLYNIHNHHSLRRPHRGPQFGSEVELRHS
# Experiment: Compound was evaluated for ACE inhibitory activity in conscious normotensive rats at a dose 10 mg/kg given intravenously by determining percent reduction in Angiotensin I converting enzyme response
# Type: organism-based
# Design: dose 10 mg/kg
# Conditions: not given
row,SMILES,Change in ACE response [%]
1,O=C(S[C@@H]1CCC[C@H]1C(=O)N1CCC[C@H]1C(=O)O)c1ccccc1,-80
2,O=C(O)[C@@H]1CCCN1C(=O)[C@@H]1CCC[C@@H]1S,-41
3,O=C(S[C@H]1CC[C@@H]1C(=O)N1CCC[C@H]1C(=O)O)c1ccccc1,-30
4,O=C(O)[C@@H]1CCCN1C(=O)[C@@H]1CCC[C@H]1S,-75

# Target: T1, Angiotensin-converting enzyme (Rattus norvegicus)
# Experiment: Compound was evaluated for ACE inhibitory activity in conscious normotensive rats at a dose 1 mg/kg given intravenously by determining percent reduction in Angiotensin I converting enzyme response
# Type: organism-based
# Design: dose 1 mg/kg
# Conditions: not given
row,SMILES,Reduction [%]
1,O=C(O)[C@@H]1CCCN1C(=O)[C@@H]1CCC[C@@H]1S,-22
2,O=C(S[C@@H]1CC[C@H]1C(=O)N1CCC[C@H]1C(=O)O)c1ccccc1,-45
3,O=C(S[C@H]1CC[C@@H]1C(=O)N1CCC[C@H]1C(=O)O)c1ccccc1,-18
4,O=C(O)[C@@H]1CCCN1C(=O)[C@@H]1CCC[C@H]1S,-42

# Tested on: Canis familiaris
# Experiment: Compound was evaluated for antihypertensive activity in conscious renal hypertensive dogs at a 10 mg/kg dose given orally
# Type: functional, Canis lupus familiaris
# Conditions: route oral
# Summary of the method: (§1)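 Conscious mongrel dogs made hypertensive by bilateral renal artery constriction (Goldblatt). Drug given by gavage in gelatine capsules; systolic pressure fall vs 0 time, observed up to 7 h; Dunnett's t test.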
row,SMILES,SBP decrease [%]
1,O=C(S[C@@H]1CCC[C@H]1C(=O)N1CCC[C@H]1C(=O)O)c1ccccc1,-15
2,C[C@H](CS)C(=O)N1CCC[C@H]1C(=O)O [CAPTOPRIL],-15
3,O=C(S[C@@H]1CC[C@H]1C(=O)N1CCC[C@H]1C(=O)O)c1ccccc1,-15
4,O=C(S[C@H]1CC[C@@H]1C(=O)N1CCC[C@H]1C(=O)O)c1ccccc1,<10
5,O=C(O)[C@@H]1CCCN1C(=O)[C@@H]1CCC[C@H]1S,-18

# Target: T1, Angiotensin-converting enzyme (Rattus norvegicus)
# Experiment: Compound was evaluated for ACE inhibitory activity in conscious normotensive rats at a dose 10 mg/kg given intravenously by determining percent reduction in Angiotensin I converting enzyme
# Type: organism-based
# Design: dose 10 mg/kg
# Conditions: not given
row,SMILES,Reduction [%]
1,O=C(S[C@@H]1CC[C@H]1C(=O)N1CCC[C@H]1C(=O)O)c1ccccc1,-60

# Target: T2, Angiotensin-converting enzyme (Rattus norvegicus, UniProt P47820)
# T2 sequence (P47820 whole entry): T1 sequence (whole entry)
# Experiment: Inhibitory activity against Angiotensin I converting enzyme
# Conditions: not given
row,SMILES,IC50 [µM]
1,O=C(O)[C@@H]1CCCN1C(=O)[C@H]1CCC[C@H]1S,206
2,O=C(S[C@@H]1CCC[C@H]1C(=O)N1CCC[C@H]1C(=O)O)c1ccccc1,0.58
3,CC(C)(C)OC(=O)[C@@H]1CCCN1C(=O)[C@H]1CCC[C@@H]1SC(=O)c1ccccc1,250
4,CC(C)(C)OC(=O)[C@@H]1CCCN1C(=O)[C@H]1CCC(C)(C)[C@@H]1SC(=O)c1ccccc1,250
5,CC(C)(C)OC(=O)[C@@H]1CCCN1C(=O)[C@H]1CC[C@@H]1SC(=O)c1ccccc1,250
6,O=C(O)[C@@H]1CCCN1C(=O)[C@@H]1CCC[C@@H]1S,19.5
7,CC(C)(C)OC(=O)[C@@H]1CCCN1C(=O)[C@@H]1CCC[C@H]1SC(=O)c1ccccc1,250
8,CC(C)(C)OC(=O)[C@@H]1CCCN1C(=O)[C@H]1CCC[C@H]1SC(=O)c1ccccc1,124
9,O=C(S[C@@H]1CCC[C@@H]1C(=O)N1CCC[C@H]1C(=O)O)c1ccccc1,250
10,CC1(C)CC[C@@H](C(=O)N2CCC[C@H]2C(=O)O)[C@@H]1S,215
11,O=C(O)[C@@H]1CCCN1C(=O)[C@H]1CC[C@@H]1S,12.7
12,O=C(O)[C@@H]1CCCN1C(=O)C1CCCCC1S (some centres not stated),11.3
13,CC(C)(C)OC(=O)[C@@H]1CCCN1C(=O)[C@@H]1CCC[C@@H]1SC(=O)c1ccccc1,250
14,CC1(C)CC[C@H](C(=O)N2CCC[C@H]2C(=O)O)[C@H]1S,250
15,CC(C)(C)OC(=O)[C@@H]1CCCN1C(=O)[C@@H]1CCC(C)(C)[C@@H]1SC(=O)c1ccccc1,250
16,CC(C)(C)OC(=O)[C@@H]1CCCN1C(=O)[C@@H]1CC[C@H]1SC(=O)c1ccccc1,250
17,O=C(O)[C@@H]1CCCN1C(=O)[C@@H]1CC[C@H]1S,1.26
18,O=C(S[C@H]1CCC[C@@H]1C(=O)N1CCC[C@H]1C(=O)O)c1ccccc1,144
19,O=C(S[C@H]1CCC[C@H]1C(=O)N1CCC[C@H]1C(=O)O)c1ccccc1,144
20,CC1(C)CC[C@@H](C(=O)N2CCC[C@H]2C(=O)O)[C@H]1SC(=O)c1ccccc1,250
21,O=C(O)[C@@H]1CCCN1C(=O)[C@H]1CCC[C@@H]1S,34.2
22,CC1(C)CC[C@H](C(=O)N2CCC[C@H]2C(=O)O)[C@H]1SC(=O)c1ccccc1,250
23,O=C(O)[C@@H]1CCCN1C(=O)C1CCCC1S (some centres not stated),1.64
24,O=C(S[C@@H]1CC[C@H]1C(=O)N1CCC[C@H]1C(=O)O)c1ccccc1,5.5
25,O=C(S[C@H]1CC[C@@H]1C(=O)N1CCC[C@H]1C(=O)O)c1ccccc1,250
26,O=C(O)[C@@H]1CCCN1C(=O)[C@@H]1CCC[C@H]1S,1.11

# Tested on: Canis familiaris
# Experiment: Compound was evaluated for antihypertensive activity in conscious renal hypertensive dogs at a 30 mg/kg dose given orally
# Type: functional, Canis lupus familiaris
# Conditions: route oral
# Summary of the method: as §1
row,SMILES,SBP decrease [%]
1,O=C(S[C@@H]1CCC[C@H]1C(=O)N1CCC[C@H]1C(=O)O)c1ccccc1,-18
2,O=C(O)[C@@H]1CCCN1C(=O)[C@@H]1CCC[C@@H]1S,<10
3,O=C(O)[C@@H]1CCCN1C(=O)[C@@H]1CC[C@H]1S,<10
4,C[C@H](CS)C(=O)N1CCC[C@H]1C(=O)O [CAPTOPRIL],-19
5,O=C(S[C@@H]1CC[C@H]1C(=O)N1CCC[C@H]1C(=O)O)c1ccccc1,-17
6,O=C(S[C@H]1CC[C@@H]1C(=O)N1CCC[C@H]1C(=O)O)c1ccccc1,-19
7,O=C(O)[C@@H]1CCCN1C(=O)[C@@H]1CCC[C@H]1S,-21
